The values that follow come from ChEMBL document CHEMBL6071149, “Synthesis and photo-induced anticancer activity of new 2-phenylethenyl-1H-benzo[e]indole dyes” (Eur J Med Chem, 2024).

What is called EC50 is the concentration giving half of the maximal effect.

For data set [1], the system named is G-361. Description: Cytotoxicity against human G361 cells under dark condition measured after 72 hrs by MTT assay. In kind it is functional, cell-based. The settings on record: G-361, 72 h. The gist of the method:
(§1)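 Cells grown in phenol red-free DMEM with 10 % FBS, penicillin/streptomycin, 37 °C, 5 % CO₂. Compound added 24 h after plating and incubated 4 h. Irradiated cells received 414 nm LED light at 20 mW/cm², 10 J/cm², then were incubated 20 h or 68 h more. Dark plates were run in parallel without irradiation. MTT was added for 4 h, formazan dissolved in 10 % SDS, absorbance read at 570 nm. EC50 ± SD.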
For orientation: Tetrazolium assays rely on reduction of a dye to a coloured formazan, in cell work by metabolically active cells.

The subject of data set [2] is G-361. The experiment in a line: Cytotoxicity against human G361 cells pretreated for 4 hrs followed by light irradiation of 10 J/cm2 at 414 nm measured after 68 hrs by MTT assay. In kind it is functional, cell-based. The settings on record: G-361, light or radiation study. The gist of the method:
as §1

The nature of data set [3]: Cytotoxicity against human BJ cells under dark condition measured after 72 hrs by MTT assay. In kind it is toxicity, cell-based. The gist of the method:
as §1

Regarding `CC1(C)C(/C=C/c2ccc(C(F)(F)F)cc2)=Nc2ccc3ccccc3c21`, the EC50 in the data set on G-361 [1] stood at 4 µM; with G-361 [2] it was 0.9 µM.

With `COc1ccc(/C=C/C2=Nc3ccc4ccccc4c3C2(C)C)cc1`, the EC50 in the data set with G-361 [1] is 9.5 µM; with G-361 [2] it was 5.2 µM.

Turning to `CC1(C)C(/C=C/c2ccc(Cl)c([N+](=O)[O-])c2)=Nc2ccc3ccccc3c21`, the EC50 with G-361 [1] turned out to be 7.2 µM; in the data set on G-361 [2] it was 0.3 µM. Moreover, the EC50 at 72 h in data set [3] is greater than 10 µM.

Consider `CC1(C)C(/C=C/c2ccccc2[N+](=O)[O-])=Nc2ccc3ccccc3c21`, for which the EC50 worked out at 7.8 µM in the data set with G-361 [1] and 1.1 µM in the data set on G-361 [2]. Further, the half-maximal effective concentration (EC50) at 72 h in data set [3] is greater than 10 µM.

With `CC1(C)C(/C=C/c2ccccc2)=Nc2ccc3ccccc3c21`, the EC50 came out at 6.5 µM in the data set on G-361 [1] and 2.8 µM in the data set on G-361 [2].

Consider `CC1(C)C(/C=C/c2ccc([N+](=O)[O-])cc2)=Nc2ccc3ccccc3c21`, for which the concentration for a half-maximal effect (EC50) in the data set with G-361 [1] turned out to be 5.7 µM; in the data set on G-361 [2], 0.8 µM. Moreover, the EC50 at 72 h in data set [3] was found to be 6 µM.

With `CC1(C)C(/C=C/c2cc(C(F)(F)F)cc(C(F)(F)F)c2)=Nc2ccc3ccccc3c21`, the EC50 in the data set on G-361 [1] was greater than 10 µM; in the data set on G-361 [2] it was 1.3 µM. This molecule also returned a 50% effective concentration (EC50) at 72 h in data set [3] greater than 10 µM.

As for `CN(C)c1ccc(/C=C/C2=Nc3ccc4ccccc4c3C2(C)C)cc1`, the 50% effective concentration (EC50) in the data set on G-361 [1] and with G-361 [2] was greater than 10 µM in each case.

`Cc1ccc(/C=C/C2=Nc3ccc4ccccc4c3C2(C)C)cc1[N+](=O)[O-]`: the results for the EC50 in the data set on G-361 [1] and with G-361 [2] were 6.6 µM and 0.9 µM, respectively. The molecule further showed an EC50 at 72 h in data set [3] of 8 µM.

With `CC1(C)C(/C=C/c2cccc(C(F)(F)F)c2)=Nc2ccc3ccccc3c21`, the EC50 in the data set with G-361 [1] was 7.6 µM; in the data set on G-361 [2], 1.3 µM. Also, the EC50 at 72 h in data set [3] was greater than 10 µM.

With `CC1(C)C(/C=C/c2cc([N+](=O)[O-])ccc2Cl)=Nc2ccc3ccccc3c21`, the concentration for a half-maximal effect (EC50) is greater than 10 µM in the data set on G-361 [1] and 7.9 µM in the data set with G-361 [2].

Take `CC1(C)C(/C=C/c2cccc([N+](=O)[O-])c2)=Nc2ccc3ccccc3c21`: the EC50 in the data set with G-361 [1] is 2.9 µM; in the data set on G-361 [2], 0.4 µM. For the same molecule, the EC50 at 72 h in data set [3] stood at 5 µM.

As to `CC1(C)C(/C=C/c2ccc(C#N)cc2)=Nc2ccc3ccccc3c21`, the EC50 in the data set on G-361 [1] worked out at 5.1 µM; in the data set on G-361 [2] it was 0.5 µM. In addition, the EC50 at 72 h in data set [3] worked out at 6.7 µM.

For the molecule `CC1(C)C(/C=C/c2ccc(F)c([N+](=O)[O-])c2)=Nc2ccc3ccccc3c21`, the EC50 in the data set with G-361 [1] turned out to be 7.9 µM; in the data set on G-361 [2], 1.8 µM.

Take `CC1(C)C(/C=C/c2ccc(F)c(C#N)c2)=Nc2ccc3ccccc3c21`: the EC50 was 6.9 µM with G-361 [1] and 1.4 µM in the data set with G-361 [2].

In the case of `CC1(C)C(/C=C/c2ccc(F)cc2)=Nc2ccc3ccccc3c21`, the EC50 in the data set with G-361 [1] worked out at 7.3 µM; in the data set on G-361 [2], 4.1 µM.

`CC1(C)C(/C=C/c2ccc(Br)cc2)=Nc2ccc3ccccc3c21`: the EC50 in the data set on G-361 [1] was 7.6 µM; with G-361 [2], 1.3 µM. Moreover, the EC50 at 72 h in data set [3] is greater than 10 µM.

For the molecule `CCN(CC)c1ccc(/C=C/C2=Nc3ccc4ccccc4c3C2(C)C)cc1`, the EC50 with G-361 [1] and in the data set on G-361 [2] was greater than 10 µM throughout.

As for `CC1(C)C(/C=C/c2ccc(C#N)c(F)c2)=Nc2ccc3ccccc3c21`, the EC50 was 6.2 µM with G-361 [1] and 0.6 µM with G-361 [2]. In data set [3], this molecule returned an EC50 at 72 h of 7.2 µM.

Regarding `CC1(C)C(/C=C/c2cccc(C#N)c2)=Nc2ccc3ccccc3c21`, the results for the EC50 in the data set with G-361 [1] and in the data set with G-361 [2] were 3.7 µM and 0.9 µM, respectively.
